Bioassay records from PubChem.
MT stabilize HCS: microtubule stabilization, imaging screen; HeLa tubulin immunostaining HCS, 24 h; share of cells brighter than vehicle mean+2SD; % tubulin-high responders, % at 10 µM; hit rate 0.83% among 200,000; AID 2205;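 active means plate Z-score above 3 for both tubulin-high and condensed-nucleus cell shares, with cell loss under 80%, at 10 µM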;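 further: anti alpha tubulin signal scored within the nucleus-defined area of each cell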
Lmaj promast: reduces viability of Leishmania major promastigotes; hit rate 9% among 200,000; AID 1063; inhibition, % at 10 µM; resazurin fluorescence viability; in the data active means inhibition above about 50%;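 further: promastigotes grown with compound for 44 hours at 28 °C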
Dynein transport: blocks dynein driven cargo transport along microtubules; 3617.4 mouse cells, GR-EGFP nuclear translocation imaging; test concentration mostly 20 µM; stimulated with dexamethasone, 1 µM; hits give low values; z-score, hits read low; hit rate 0.47% among 220,000;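 active means plate z-score of nuclear minus cytoplasmic receptor signal below a set negative limit, without overly bright fluorescence or cell loss, cut at about -3.5 in these data, passing the limit was not always enough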;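 further: z-score of nuclear minus cytoplasmic ring GR-EGFP intensity difference per well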
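Medium: Induction medium lacking tetracycline, stripped serum | Probe or stimulus: 1.0 µM final dexamethasone stimulus | Schedule: 48 h induction, then 1 h compound, then 30 min agonist, 37 °C | Signal: Automated 10x imaging of fixed Hoechst-stained cells | Evaluation: Per-cell GR-EGFP intensity, nucleus versus surrounding cytoplasmic ring, well-averaged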
Autophagy mod: alters autophagy in cells | calls only at 10 µM (by protocol) | hit rate 0.98% among 190,000 | MEF GFP-LC3 puncta imaging; test concentration mostly 10 µM;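 active means percentage of spot-positive cells more than 3 SD above its plate mean, without a fluorescence outlier flag or 80% toxicity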;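 further: spot-positive cell cutoff set from DMSO-treated cells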
CHOP inhibitor: CHOP inhibition in unfolded protein response | hit rate 3.8% among 220,000 | inhibition, % at 10 µM | CHO-K1 CHOP-promoter luciferase, tunicamycin-induced, 15-18 h | AID 2732;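 active means compounds that reduced the stress-induced luciferase reporter signal by more than about 70% of percent inhibition, limit read from the data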;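 further: 0% = tunicamycin plus vehicle and 100% = wells without tunicamycin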
bCat nuc transl: modulators of beta-catenin nuclear translocation. HeLa beta-catenin nuclear translocation, immunofluorescence imaging. nuclear translocation activity, % at 5 µM. AID 1665. hit rate 0.3% among 190,000;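 active means nuclear translocation activity above 50% at 5 µM, with a well cell count of 50 or more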;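 further: per-cell ratio of nuclear to cytoplasmic median beta-catenin stain intensity; plate controls were DMSO negative control for no effect and GSK-3 inhibitor IX positive control for full effect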
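Signal – beta-catenin immunofluorescence imaging with DAPI · Test system – human HeLa cell line · Dosing – 5 µM primary single dose, 0.1% DMSO, 0.02–20 µM confirmation series · Measure – % activation, nuclear-to-cytoplasmic median beta-catenin signal ratio per cell · Incubation – 24 h compound exposure at 37°C, 5% CO2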
CHOP confirm: confirmation of CHOP induction inhibitors; hit rate 45% among 2,100; inhibition, % at 10 µM; CHO-CHOP promoter luciferase reporter, tunicamycin-induced, luminescence; shares compounds with CHOP inhibitor;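 active means mean of three repeat readings of reporter signal inhibition above a set limit, cut at about 70% in these data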;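 further: 0% = tunicamycin plus vehicle and 100% = wells lacking tunicamycin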
Numbers without * were called inactive; i = inactive; . = not tested or not shown. In the library only some 12% were active in any assay of this set; here they are far more common.

SMILES | MT stabilize HCS | Lmaj promast | Dynein transport | Autophagy mod | CHOP inhibitor | bCat nuc transl | CHOP confirm
O=[N+]([O-])c1ccc(S(=O)(=O)NCCN2CCOCC2)cc1 | 2.0 | -4.1 | 1.52 | i | -11.8 | -0.4 | .
COc1ccc(CC2(CO)CCN(S(=O)(=O)N(C)C)CC2)cc1 | 2.2 | -4.9 | -0.297 | i | -3.0 | 0.3 | .
CC(C)=NOc1cc(NC(=O)CCl)cc([N+](=O)[O-])c1 | 2.7 | 98.6* | -3.37 | i | 111.5* | . | 110.2*
N#CC(C#N)=C1C=CC=CN1/C(=C\c1ccccc1Cl)C(=O)c1ccccc1 | 4.5 | -1.8 | -4.08* | i | 107.5* | 4.6 | 125.2*
O=C1c2cnc3nc(SCc4ccc(Cl)cc4)nn3c2CC2c3ccccc3CCN12 (stereo unspecified) | 3.2 | 34.4 | -0.168 | i | -7.1 | -1.6 | .
COc1cccc(C(=O)N2CCN(C(=O)c3cccc(F)c3)CC2)c1 | 1.6 | -7.2 | -0.534 | i | -12.7 | 4.2 | .
COc1cc(/C=N/NC(=O)c2nc(-c3ccccc3)n(-c3ccccc3)n2)ccc1O | 2.8 | -4.0 | 0.899 | i | 28.0 | -1.1 | .
O=C(CCc1ccccc1)Nc1nc2c(F)cc(F)cc2s1 | . | . | 2.07 | . | 25.8 | -0.6 | .
CCOc1cc(/C=C2/C(=O)ON=C2C)ccc1OCc1ccccc1 | 3.0 | 39.9 | 0.194 | i | 105.1* | 0.9 | -16.2
Cn1nc(C(F)(F)F)c(C(=O)Nc2ccc(Cl)cc2)c1Cl | 2.4 | 4.2 | 1.57 | i | 1.6 | 2.2 | .
CO/N=C/C(=N\Nc1ccc(OC)cc1)C(=O)c1ccc(F)cc1 | 2.5 | 0.0 | -0.0429 | i | 31.7 | 3.5 | .
NC(=O)c1c(NC(=O)c2ccccc2)sc2c1CCc1ccccc1-2 | 2.8 | 7.5 | 0.0413 | i | -26.6 | . | .
Cc1ccc(O)c(NC(=O)c2noc3c2CCc2ccccc2-3)c1 | 1.9 | -9.0 | -0.518 | i | 107.3* | 2.8 | -96.1
COc1ccc(Cc2nc3ccccc3n2CC(=O)N/N=C/c2ccc(C)cc2O)cc1OC | 4.6 | -5.3 | 0.275 | i | 104.2* | 0.2 | 103.3*
COc1cc(OC)c(NC(=O)Cn2cccc2)cc1Cl | 6.3 | -0.8 | -0.276 | i | 24.6 | -1.0 | .
CCOC(=O)c1c(CC(C)C)csc1NC=O | 15.5 | 6.6 | 0.918 | i | 99.2* | 6.3 | 25.5
Cc1cc(C)c2c(c1)/C(=C/C(=O)c1ccc(Br)s1)C(=O)N2 | 22.4 | 100.2* | -0.903 | i | 109.8* | -3.7 | 53.8
Cc1ccc(Cn2c(SCC(=O)Nc3cc(C)on3)nc3ccccc3c2=O)cc1 | 2.8 | 8.4 | -0.801 | i | 104.4* | -6.6 | 123.7*
OC(CNCc1ccco1)Cn1c2ccc(Br)cc2c2cc(Br)ccc21 (stereo unspecified) | 1.2 | 9.7 | -0.119 | i | 107.6* | -0.9 | 46.5
CCN(CC)c1ccc2cc(/C(N)=N/NC(=O)c3cccs3)c(=O)oc2c1 | . | . | 1.25 | . | 102.3* | 2.4 | -4.7
CC1N(C)c2cc(NC(=O)c3ccco3)ccc2C1(C)C (stereo unspecified) | 10.7 | 22.3 | 0.364 | i | 52.8 | -2.4 | .
CC(C)(C)c1ccc(C2CC2C(=O)N/N=C\c2ccc[nH]2)cc1 (stereo unspecified) | 10.6 | 21.7 | -0.428 | i | 104.8* | 7.9 | 94.9*
NS(=O)(=O)c1cc2c(cc1Cl)NC(Cc1ccccc1)NS2(=O)=O (stereo unspecified) | . | . | -0.711 | . | 2.6 | -3.2 | .
Cc1ccc(C2CC2c2n[nH]c(=S)n2-c2ccc(Cl)cc2)cc1 (stereo unspecified) | 1.9 | -3.0 | 1.24 | i | 105.5* | . | -2.1
Cc1nn(C)c(C)c1NC(=O)CSc1nc(C2CC2)nc2c1cnn2-c1ccccc1 | 3.0 | 0.7 | 1.99 | i | 102.3* | 0.3 | 30.2
CC1CN=C(N(C(=O)Nc2ccccc2)c2ccc(S(=O)(=O)N3CCOCC3)cc2)S1 (stereo unspecified) | 3.3 | 6.9 | 0.0437 | i | 25.8 | -0.3 | .
Cc1ccc(Nc2nc(NCc3ccco3)c3ccccc3n2)cc1 | 3.0 | 100.5* | 1.03 | i | 106.0* | -0.1 | 114.7*
COc1ccc(-c2cc(C(F)F)n3ncc(C(=O)N4CCN(C(=O)c5ccco5)CC4)c3n2)cc1 | 2.6 | 10.2 | -0.231 | i | 48.4 | 0.9 | .
O=C(NC(c1ccc(Cl)cc1)c1cc(Cl)c2cccnc2c1O)c1cccnc1 (stereo unspecified) | 2.5 | 99.0* | 0.823 | i | 110.1* | -0.6 | 38.5
